Reference: ChEMBL document CHEMBL1136894, “New antituberculotics originated from salicylanilides with promising in vitro activity against atypical mycobacterial strains” (Bioorg Med Chem, 2009)
In brackets after ≈: the same amount, converted by molar mass.

Key:
[1] = test system: Mycobacterium tuberculosis; assay: Antimycobacterial activity against Mycobacterium tuberculosis CNCTC My 331/88 after 14 days; format: functional; settings: CNCTC My 331/88, 336 h
In short: (§1)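 Broth dilution in Sula semisynthetic medium, compounds added as DMSO solutions at 250, 125, 62, 32, 16, 8, 4, 2 and 1. Strains came from the Czech National Collection of Type Cultures; the M. tuberculosis inoculum was diluted 10^-3. Cultures were incubated at 37 °C, and MIC was read after 7, 14 and 21 days.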

Mycobacterium avium [2] = assay: Antimycobacterial activity against Mycobacterium avium CNCTC My 330/88 after 21 days; format: functional; settings: CNCTC My 330/88, 504 h; in short: as §1
Mycobacterium kansasii [3] = assay: Antimycobacterial activity against Mycobacterium kansasii CNCTC My 235/80 after 14 days; format: functional; settings: CNCTC My 235/80, 336 h
In short: (§2)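 Compounds were added as DMSO solutions to Sula semisynthetic medium at 250, 125, 62, 32, 16, 8, 4, 2 and 1 µmol/L. Two M. kansasii strains were used: CNCTC My 235/80 and clinical isolate 6509/96, each with strain dilution 10^-4. Incubation was at 37 °C, and MIC was read at 7, 14 and 21 days.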

Mycobacterium kansasii [4] = assay: Antimycobacterial activity against Mycobacterium kansasii isolate 6509/96 after 21 days; format: functional; settings: isolate 6509/96, 504 h; in short: as §2
[5] = test system: Mycobacterium tuberculosis; assay: Antimycobacterial activity against Mycobacterium tuberculosis CNCTC My 331/88 after 21 days; format: functional; settings: CNCTC My 331/88, 504 h; in short: as §1
Mycobacterium kansasii [6] = assay: Antimycobacterial activity against Mycobacterium kansasii CNCTC My 235/80 after 21 days; format: functional; settings: CNCTC My 235/80, 504 h; in short: as §2
Mycobacterium kansasii [7] = assay: Antimycobacterial activity against Mycobacterium kansasii isolate 6509/96 after 14 days; format: functional; settings: isolate 6509/96, 336 h; in short: as §2
Mycobacterium kansasii [8] = assay: Antimycobacterial activity against Mycobacterium kansasii CNCTC My 235/80 after 7 days; format: functional; settings: CNCTC My 235/80, 168 h; in short: as §2
Mycobacterium kansasii [9] = assay: Antimycobacterial activity against Mycobacterium kansasii isolate 6509/96 after 7 days; format: functional; settings: isolate 6509/96, 168 h; in short: as §2
Mycobacterium avium [10] = assay: Antimycobacterial activity against Mycobacterium avium CNCTC My 330/88 after 14 days; format: functional; settings: CNCTC My 330/88, 336 h; in short: as §1
[11] = Lipophilicity, log K by HPLC; format: physicochemical
In short: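 Capacity factors k were measured by RP-HPLC and log k was calculated from them.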

SMILES	MIC [1]	MIC (Mycobacterium avium [2])	MIC (Mycobacterium kansasii [3])	MIC (Mycobacterium kansasii [4])	MIC [5]	MIC (Mycobacterium kansasii [6])	MIC (Mycobacterium kansasii [7])	MIC (Mycobacterium kansasii [8])	MIC (Mycobacterium kansasii [9])	MIC (Mycobacterium avium [10])	log K [11]
C[C@@H](NC(=O)OCc1ccccc1)C(=O)Oc1ccc(Cl)cc1C(=O)Nc1cccc(Cl)c1	8 µM (≈ 3.9 µg/mL)	32 µM (≈ 15.6 µg/mL)	16 µM (≈ 7.8 µg/mL)	16 µM (≈ 7.8 µg/mL)	8 µM (≈ 3.9 µg/mL)	16 µM (≈ 7.8 µg/mL)	16 µM (≈ 7.8 µg/mL)	16 µM (≈ 7.8 µg/mL)	8 µM (≈ 3.9 µg/mL)	32 µM (≈ 15.6 µg/mL)	0.699
CC(C)[C@H](NC(=O)OCc1ccccc1)C(=O)Oc1ccc(Cl)cc1C(=O)Nc1ccc(Cl)c(Cl)c1	2 µM (≈ 1.1 µg/mL)	32 µM (≈ 17.6 µg/mL)	4 µM (≈ 2.2 µg/mL)	8 µM (≈ 4.4 µg/mL)	4 µM (≈ 2.2 µg/mL)	8 µM (≈ 4.4 µg/mL)	8 µM (≈ 4.4 µg/mL)	4 µM (≈ 2.2 µg/mL)	8 µM (≈ 4.4 µg/mL)	16 µM (≈ 8.8 µg/mL)	1.1567
C[C@@H](NC(=O)OCc1ccccc1)C(=O)Oc1ccc(Cl)cc1C(=O)Nc1ccc(Cl)cc1	4 µM (≈ 1.95 µg/mL)	16 µM (≈ 7.8 µg/mL)	16 µM (≈ 7.8 µg/mL)	16 µM (≈ 7.8 µg/mL)	4 µM (≈ 1.95 µg/mL)	16 µM (≈ 7.8 µg/mL)	8 µM (≈ 3.9 µg/mL)	8 µM (≈ 3.9 µg/mL)	8 µM (≈ 3.9 µg/mL)	16 µM (≈ 7.8 µg/mL)	0.7294
O=C(N[C@@H](Cc1ccccc1)C(=O)Oc1ccc(Cl)cc1C(=O)Nc1ccc(Cl)c(Cl)c1)OCc1ccccc1	2 µM (≈ 1.2 µg/mL)	32 µM (≈ 19.1 µg/mL)	4 µM (≈ 2.39 µg/mL)	8 µM (≈ 4.78 µg/mL)	2 µM (≈ 1.2 µg/mL)	8 µM (≈ 4.78 µg/mL)	8 µM (≈ 4.78 µg/mL)	4 µM (≈ 2.39 µg/mL)	8 µM (≈ 4.78 µg/mL)	16 µM (≈ 9.57 µg/mL)	1.3056
CC(C)[C@@H](NC(=O)OCc1ccccc1)C(=O)Oc1ccc(Cl)cc1C(=O)Nc1ccc(Cl)c(Cl)c1	2 µM (≈ 1.1 µg/mL)	16 µM (≈ 8.8 µg/mL)	4 µM (≈ 2.2 µg/mL)	16 µM (≈ 8.8 µg/mL)	4 µM (≈ 2.2 µg/mL)	8 µM (≈ 4.4 µg/mL)	8 µM (≈ 4.4 µg/mL)	4 µM (≈ 2.2 µg/mL)	8 µM (≈ 4.4 µg/mL)	16 µM (≈ 8.8 µg/mL)	1.1559
O=C(CNC(=O)OCc1ccccc1)Oc1ccc(Cl)cc1C(=O)Nc1ccc(Cl)c(Cl)c1	1 µM (≈ 0.508 µg/mL)	32 µM (≈ 16.2 µg/mL)	8 µM (≈ 4.06 µg/mL)	8 µM (≈ 4.06 µg/mL)	2 µM (≈ 1.02 µg/mL)	16 µM (≈ 8.12 µg/mL)	8 µM (≈ 4.06 µg/mL)	8 µM (≈ 4.06 µg/mL)	8 µM (≈ 4.06 µg/mL)	16 µM (≈ 8.12 µg/mL)	0.8639
O=C(CNC(=O)OCc1ccccc1)Oc1ccc(Cl)cc1C(=O)Nc1cccc(Cl)c1	4 µM (≈ 1.89 µg/mL)	32 µM (≈ 15.1 µg/mL)	16 µM (≈ 7.57 µg/mL)	16 µM (≈ 7.57 µg/mL)	8 µM (≈ 3.79 µg/mL)	16 µM (≈ 7.57 µg/mL)	16 µM (≈ 7.57 µg/mL)	16 µM (≈ 7.57 µg/mL)	8 µM (≈ 3.79 µg/mL)	16 µM (≈ 7.57 µg/mL)	0.6119
O=C(N[C@@H](Cc1ccccc1)C(=O)Oc1ccc(Cl)cc1C(=O)Nc1ccc(Cl)cc1)OCc1ccccc1	4 µM (≈ 2.25 µg/mL)	16 µM (≈ 9.01 µg/mL)	16 µM (≈ 9.01 µg/mL)	16 µM (≈ 9.01 µg/mL)	4 µM (≈ 2.25 µg/mL)	16 µM (≈ 9.01 µg/mL)	16 µM (≈ 9.01 µg/mL)	8 µM (≈ 4.51 µg/mL)	8 µM (≈ 4.51 µg/mL)	16 µM (≈ 9.01 µg/mL)	1.0971
NNC(=O)c1ccncc1 [ISONIAZID]	0.5 µM (≈ 0.0686 µg/mL)	> 250 µM	> 250 µM	8 µM (≈ 1.1 µg/mL)	0.5 µM (≈ 0.0686 µg/mL)	> 250 µM	8 µM (≈ 1.1 µg/mL)	> 250 µM	4 µM (≈ 0.549 µg/mL)	> 250 µM	
C[C@@H](NC(=O)OCc1ccccc1)C(=O)Oc1ccc(Cl)cc1C(=O)Nc1ccc(Cl)c(Cl)c1	2 µM (≈ 1.04 µg/mL)	32 µM (≈ 16.7 µg/mL)	8 µM (≈ 4.17 µg/mL)	8 µM (≈ 4.17 µg/mL)	4 µM (≈ 2.09 µg/mL)	16 µM (≈ 8.35 µg/mL)	8 µM (≈ 4.17 µg/mL)	8 µM (≈ 4.17 µg/mL)	4 µM (≈ 2.09 µg/mL)	16 µM (≈ 8.35 µg/mL)	0.938
